Data taken from ChEMBL document CHEMBL1131635 (J Med Chem, 1998).

Biological target: T1, Phosphoglycerate kinase (Saccharomyces cerevisiae S288c, UniProt P00560)
T1 sequence (P00560 whole entry): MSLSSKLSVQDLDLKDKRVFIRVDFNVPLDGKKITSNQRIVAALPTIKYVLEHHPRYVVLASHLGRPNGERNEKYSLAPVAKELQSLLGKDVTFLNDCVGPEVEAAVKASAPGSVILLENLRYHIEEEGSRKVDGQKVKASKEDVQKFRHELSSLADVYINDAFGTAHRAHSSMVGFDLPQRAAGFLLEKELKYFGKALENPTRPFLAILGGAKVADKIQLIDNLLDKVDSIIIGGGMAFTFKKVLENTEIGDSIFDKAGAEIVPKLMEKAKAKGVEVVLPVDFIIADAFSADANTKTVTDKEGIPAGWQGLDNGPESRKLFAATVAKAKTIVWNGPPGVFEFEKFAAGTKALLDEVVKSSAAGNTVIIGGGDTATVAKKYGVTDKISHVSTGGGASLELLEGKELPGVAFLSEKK
Assay: Dissociation constant of phosphoglycerate kinase (PGK) at pH (3.0-11.0) was determined
Procedure, shortened: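 Free bisphosphonic acids in stirred solution were titrated from pH 11 down to pH 3 by controlled addition of 0.1 M HCl using an autotitrator with a combined glass electrode. The titration curves were plotted over pH 3–11, and successive pKa values of the phosphonic acid groups were calculated from the experimental data.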

`O=C(CCCP(=O)(O)O)CP(=O)(O)O` showed a Kd of 19 µM.
`O=C(CP(=O)(O)O)NCC(F)(F)P(=O)(O)O` showed a Kd of 2 µM.
`O=P(O)(O)CCCCC(F)(F)P(=O)(O)O` showed a Kd of 4 µM.
`O=P(O)(O)CCCCCCP(=O)(O)O` gave a Kd of 2130 µM.
With `O=C(CCP(=O)(O)O)CP(=O)(O)O` the Kd was 2 µM.
With `O=C(CCC(F)(F)P(=O)(O)O)C(F)(F)P(=O)(O)O` the Kd was 5 µM.
Work on `O=C(CCP(=O)(O)O)C(F)(F)P(=O)(O)O` yielded a Kd of 3 µM.
`O=C(CCCP(=O)(O)O)C(F)(F)P(=O)(O)O` showed a Kd of 76 µM.
Work on `O=P(O)(O)C(F)(F)COCC(F)(F)P(=O)(O)O` yielded a Kd of 265 µM.
With `O=C(CP(=O)(O)O)NCCP(=O)(O)O` the Kd was 675 µM.
Work on `O=P(O)(O)C(F)(F)C(O)(O)C(F)(F)P(=O)(O)O` yielded a Kd of 72 µM.
`O=P(O)(O)C(F)(F)CCCCC(F)(F)P(=O)(O)O` was tested, and the Kd was 1000 µM.
For `O=C(NCCP(=O)(O)O)C(F)(F)P(=O)(O)O`, the Kd was 6 µM.
